Each block holds one molecule with its values, some of them ahead of it. Activity calls are given as the source filed them. The calls are words filed in the database; no cut-off is given here.
Assays:
[1] = test system: Aspergillus flavus; assay: Antifungal activity against Aspergillus flavus AIIMS isolate at 30 ug/ml by cup-plate agar diffusion method; format: functional; details: for zone of inhibition at 30 µg/mL: read-out: DIZ
Outline: (§1)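 Cup-plate agar diffusion assay against the fungal strains, with amphotericin B as the reference standard.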

[2] = test system: Escherichia coli; assay: Antibacterial activity against Escherichia coli ATCC 25922 at 100 ug/ml after 24 hrs; format: functional, organism-based
Outline: (§2)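 Organisms grown overnight at 37 °C in buffered glucose broth. A loopful (5 mm diameter) was added to buffered glucose broth containing the test compound and incubated at 37 °C for 24 h. Growth was scored against the untreated control as total inhibition, poor, medium or confluent growth.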

[3] = test system: Aspergillus niger; assay: Antifungal activity against Aspergillus niger AIIMS isolate at 30 ug/ml by cup-plate agar diffusion method; format: functional; details: for zone of inhibition at 30 µg/mL: read-out: DIZ; outline: as §1
[4] = test system: Escherichia coli; assay: Antibacterial activity against Escherichia coli ATCC 25922 after 24 hrs; format: functional
[5] = test system: Candida albicans; assay: Antifungal activity against Candida albicans MTCC 1637 at 30 ug/ml by cup-plate agar diffusion method; format: functional; details: for zone of inhibition at 30 µg/mL: read-out: DIZ; outline: as §1
[6] = test system: Bacillus subtilis; assay: Antibacterial activity against Bacillus subtilis MTCC 121 at 500 ug/ml after 24 hrs; format: functional, organism-based; outline: as §2
[7] = test system: Escherichia coli; assay: Antibacterial activity against Escherichia coli ATCC 25922 at 200 ug/ml after 24 hrs; format: functional, organism-based; outline: as §2
[8] = test system: Bacillus subtilis; assay: Antibacterial activity against Bacillus subtilis MTCC 121 after 24 hrs; format: functional
[9] = test system: Escherichia coli; assay: Antibacterial activity against Escherichia coli ATCC 25922 at 10 ug/ml after 24 hrs; format: functional, organism-based; outline: as §2
[10] = test system: Bacillus subtilis; assay: Antibacterial activity against Bacillus subtilis MTCC 121 at 100 ug/ml after 24 hrs; format: functional, organism-based; outline: as §2
[11] = test system: Escherichia coli; assay: Antibacterial activity against Escherichia coli ATCC 25922 at 1 ug/ml after 24 hrs; format: functional, organism-based; outline: as §2
[12] = test system: Escherichia coli; assay: Antibacterial activity against Escherichia coli ATCC 25922 at 500 ug/ml after 24 hrs; format: functional, organism-based; outline: as §2
[13] = test system: Bacillus subtilis; assay: Antibacterial activity against Bacillus subtilis MTCC 121 at 1 ug/ml after 24 hrs; format: functional, organism-based; outline: as §2
[14] = test system: Bacillus subtilis; assay: Antibacterial activity against Bacillus subtilis MTCC 121 at 200 ug/ml after 24 hrs; format: functional, organism-based; outline: as §2
[15] = test system: Bacillus subtilis; assay: Antibacterial activity against Bacillus subtilis MTCC 121 at 10 ug/ml after 24 hrs; format: functional, organism-based; outline: as §2

Compound: Cc1nc2ccccc2n1Cc1nnc(N2C(=O)C(Cl)C2c2ccc(Cl)cc2)s1 (stereo not given)
diameter of the inhibition zone (DIZ) [1]: inactive | inhibition [2]: inactive | diameter of the inhibition zone (DIZ) [3]: inactive | MIC [4]: inactive | diameter of the inhibition zone (DIZ) [5]: inactive | Activity [6]: inactive | inhibition [7]: inactive | MIC [8]: inactive | inhibition [9]: inactive | inhibition [10]: inactive | inhibition [11]: inactive | inhibition [12]: inactive | inhibition [13]: inactive | inhibition [14]: inactive | inhibition [15]: inactive

Compound: COc1ccccc1C1C(Cl)C(=O)N1c1nnc(Cn2c(C)nc3ccccc32)s1 (stereo not given)
zone of inhibition at 30 µg/mL [1]: < 10 mm | inhibition [2]: inactive | zone of inhibition at 30 µg/mL [3]: < 10 mm | MIC [4]: inactive | zone of inhibition at 30 µg/mL [5]: < 10 mm | Activity [6]: inactive | inhibition [7]: inactive | MIC [8]: inactive | inhibition [9]: inactive | inhibition [10]: inactive | inhibition [11]: inactive | inhibition [12]: inactive | inhibition [13]: inactive | inhibition [14]: inactive | inhibition [15]: inactive

The next lines start with results.

MIC [4]: inactive | MIC [8]: inactive
Compound: Cc1nc2ccccc2n1Cc1nnc(/N=C/c2cccc(O)c2)s1
zone of inhibition at 30 µg/mL [1]: 10 mm | inhibition [2]: inactive | zone of inhibition at 30 µg/mL [3]: 10 mm | zone of inhibition at 30 µg/mL [5]: 22 mm | Activity [6]: inactive | inhibition [7]: inactive | inhibition [9]: inactive | inhibition [10]: inactive | inhibition [11]: inactive | inhibition [12]: inactive | inhibition [13]: inactive | inhibition [14]: inactive | inhibition [15]: inactive

MIC [4]: inactive
Compound: Cc1cccc(/C=N/c2nnc(Cn3c(C)nc4ccccc43)s2)c1
diameter of the inhibition zone (DIZ) [1]: inactive | inhibition [2]: inactive | diameter of the inhibition zone (DIZ) [3]: inactive | diameter of the inhibition zone (DIZ) [5]: inactive | Activity [6]: inactive | inhibition [7]: inactive | Activity [8]: inactive | inhibition [9]: inactive | inhibition [10]: inactive | inhibition [11]: inactive | inhibition [12]: inactive | inhibition [13]: inactive | Activity [14]: inactive | inhibition [15]: inactive

MIC [4]: inactive | MIC [8]: inactive
Compound: Cc1cccc(C2C(Cl)C(=O)N2c2nnc(Cn3c(C)nc4ccccc43)s2)c1 (stereo not given)
diameter of the inhibition zone (DIZ) [1]: inactive | inhibition [2]: inactive | diameter of the inhibition zone (DIZ) [3]: inactive | diameter of the inhibition zone (DIZ) [5]: inactive | Activity [6]: inactive | inhibition [7]: inactive | inhibition [9]: inactive | inhibition [10]: inactive | inhibition [11]: inactive | inhibition [12]: inactive | inhibition [13]: inactive | inhibition [14]: inactive | inhibition [15]: inactive

MIC [4]: inactive | MIC [8]: inactive
Compound: Cc1nc2ccccc2n1Cc1nnc(/N=C/c2ccc(Cl)cc2)s1
zone of inhibition at 30 µg/mL [1]: < 10 mm | inhibition [2]: inactive | zone of inhibition at 30 µg/mL [3]: 10 mm | zone of inhibition at 30 µg/mL [5]: 10 mm | Activity [6]: inactive | inhibition [7]: inactive | inhibition [9]: inactive | inhibition [10]: inactive | inhibition [11]: inactive | inhibition [12]: inactive | inhibition [13]: inactive | inhibition [14]: inactive | inhibition [15]: inactive

— ChEMBL document CHEMBL1158335, “Synthesis and evaluation of some new benzimidazole derivatives as potential antimicrobial agents” (2009)
